The source of these data is paper PMC3181126 (Journal of medicinal chemistry, 2011).

The target in data set [1] is T1, σ2 receptor (Rattus norvegicus, UniProt Q5U3Y7).
T1 sequence (Q5U3Y7 1-176): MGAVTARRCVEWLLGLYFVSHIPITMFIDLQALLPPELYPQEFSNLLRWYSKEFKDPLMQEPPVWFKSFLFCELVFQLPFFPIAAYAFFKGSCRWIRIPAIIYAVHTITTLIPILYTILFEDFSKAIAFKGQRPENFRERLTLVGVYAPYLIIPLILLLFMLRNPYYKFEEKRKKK
In words: σ2 receptor radioligand binding, [3H]DTG with. As to conditions: from Ki σ1 (guinea-pig brain) and Ki σ2 (rat liver).

Data set [2] is described as follows: Molar extinction coefficient. Format: physicochemical. The settings on record: EtOH solutions. The gist of the method: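 Absorbance spectra (200–600 nm) of test compound in EtOH at 1–100 μM, in 1 cm quartz cuvettes. ε was obtained by fitting Beer's law to absorbance at the excitation wavelength. Measurements were repeated twice.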
A short description of data set [3]: Fluorescence spectroscopy. Format: physicochemical. The settings on record: for Φ (quantum yield): standard quinine sulfate; for excitation peaks (λexc): approximate values, solvent not stated. The gist of the method: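 Spectra taken in EtOH, CHCl3 and PBS on free bases (hydrochlorides also in EtOH/PBS), with 10 nm excitation/emission bandpass. Emission scanned 300–700 nm; excitation scanned 250–450 or 300–550 nm by compound. Quantum yield was relative to a quinine sulfate standard (reference value 0.546), with absorbance below 0.2 at 347 nm. Spectra were instrument-corrected and integrated, and a refractive-index correction applied.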

Data set [4] concerns BxPC3 cells. The experiment in a line: Cell viability at increasing seeding density. It counts as cell-based, human. The settings on record: 100 μM, seeding density 1 × 10^5 to 9 × 10^5.
The subject of data set [5] is BxPC3 cells. In words: Competition of compound 16 by σ2 agonists, flow cytometry. It counts as cell-based, human. As to conditions: preloading 45 min at increasing concentrations, then 16 (25 nM) 45 min. A general note: In flow cytometry, cells or beads pass a laser one at a time.

“And” between values parts separate entries of the source, which are not always exact repeats. Equal values may be shown once.

As for `CN(C)c1cccc2c(S(=O)(=O)NCCCCCCOc3cccc4c3CCCC4CCCN3CCN(C4CCCCC4)CC3)cccc12` (stereo not shown) [compound 18, 5-Dimethylaonaphthalene-1-sulfonic acid 6-[5-[3-(4-cyclohexylpiperazin-1-yl)propyl]-5,6,7,8-tetrahydronaphthalen-1-yloxy]hexanamide], in data set [1], the “σ2 versus σ1 selectivity” value is “did not show any σ2 versus σ1 selectivity”. In data set [2], the “ε (molar extinction coefficient)” value is 4000 L/mol/cm. In data set [3] (CHCl3), the λem is reported as 490 nm, the λexc was 340 nm and the “Φ (quantum yield)” value was found to be 0.30. Also, in data set [3] (EtOH, free bases), the λem amounted to 507 nm, the λexc was 335 nm and the “Φ (quantum yield)” value is 0.20. In data set [3] (PBS, free bases), this compound showed a λem of 485 nm and a λexc of 345 nm.

Regarding `COc1cccc2c1CCCC2CCCN1CCN(C2CCN(CCCCCCNS(=O)(=O)c3cccc4c(N(C)C)cccc34)CC2)CC1` (stereo not shown) [compound 8, 5-Dimethylaonaphthalene-1-sulfonic acid 6-[4-[4-[3-(5-methoxy-1,2,3,4-tetrahydronaphthalen-1-yl)propyl]piperazin-1-yl]piperidino]hexanamide], the “ε (molar extinction coefficient)” value in data set [2] is 2600 L/mol/cm. Besides, in data set [3] (CHCl3), the λem was 490 nm, the λexc is reported as 346 nm and the “Φ (quantum yield)” value is given as 0.32. Further, in data set [3] (EtOH, free bases), the λem was 507 nm, the λexc amounted to 335 nm and the “Φ (quantum yield)” value was determined as 0.29. In data set [3] (PBS, free bases), the λem is 510 nm and the λexc worked out at 340 nm. In addition, in data set [3], the “excitation peaks (λexc)” value was ~ 335 nm and ~ 450 nm.

As for `COc1cccc2c1CCCC2CCCN1CCN(C2CCN(CCCCCCNc3ccc([N+](=O)[O-])c4nonc34)CC2)CC1` (stereo not shown) [compound 7, 6-[4-[4-[3-(5-Methoxy-1,2,3,4-tetrahydronaphthalen-1-yl]propyl]piperazin-1-yl]piperidino]-N-(7-nitro-2,1,3-benzoxadiazol-4-yl)hexanamine], the “ε (molar extinction coefficient)” value in data set [2] turned out to be 14391 L/mol/cm. Besides, in data set [3] (CHCl3), the λem is 515 nm, the λexc was 450 nm and the “Φ (quantum yield)” value is on record as 0.17. In addition, in data set [3] (EtOH, free bases), the λem amounted to 520 nm, the λexc is 476 nm and the “Φ (quantum yield)” value was determined as 0.08. In addition, in data set [3] (PBS, free bases), the λem came out at 535 nm and the λexc amounted to 480 nm.

Take `O=[N+]([O-])c1ccc(NCCOCCOc2cccc3c2CCCC3CCCN2CCN(C3CCCCC3)CC2)c2nonc12` (stereo not shown) [compound 17, 2-[2-[5-[3-(4-Cyclohexylpiperazin-1-yl)propyl]-5,6,7,8-tetrahydronaphthalen-1-yloxy]ethoxy]-N-(7-nitro-2,1,3-benzoxadiazol-4-yl)ethanamine]: in data set [2], the “ε (molar extinction coefficient)” value turned out to be 6544 L/mol/cm. Moreover, in data set [3] (CHCl3), the λem was 512 nm, the λexc amounted to 450 nm and the “Φ (quantum yield)” value is on record as 0.18. Further, in data set [3] (EtOH, free bases), the λem is 520 nm, the λexc was determined as 465 nm and the “Φ (quantum yield)” value came to 0.04. Further, in data set [3] (PBS, free bases), the λem came to 520 nm and the λexc is listed as 460 nm. The “excitation peaks (λexc)” value in data set [3] is ~ 335 nm and ~ 450 nm.

On to `Fc1cccc(F)c1[C@H]1CC[C@@H](N2CCN(C3CCCCC3)CC2)CC1` [compound 20, cis-1-cyclohexyl-4-[4-(2,6-difluorophenyl)cyclohexyl]piperazine], for which the “cell death versus cell density” value in data set [4] is given as “decreased cell death as the density increased”. The “effect on mean fluorescence intensity of 16” value in data set [5] was “decreased the mean fluorescence intensity of 16”.

On to `COc1cccc2c1CCCC2CCCN1CCN(C2CCCCC2)CC1` (stereo not shown) [compound 1, 1-cyclohexyl-4-[3-(5-methoxy-1,2,3,4-tetrahydronaphthalen-1-yl)propyl]piperazine], for which the “cell death versus cell density” value in data set [4] is recorded as “decreased cell death as the density increased”. Further, the “effect on mean fluorescence intensity of 16” value in data set [5] is “decreased the mean fluorescence intensity of 16”.
